# Compound activity (PubChem BioAssay)
# An excerpt weighted towards active compounds, which were near 4.1% of everything screened.
# SMARCA2 activ – increases SMARCA2 function in MMTV reporter cells. MG213 cells, MMTV-luciferase reporter, dexamethasone, overnight. activation, % at 9.1 µM. 1% of 370,000 active; in the data active means activation above about 7.8%
# ATG4B inhibitor – ATG4B (human) cysteine protease inhibition; Q9Y4P1; ATG4B cleavage of LC3-PLA2, NBD-HPC fluorescence, 1 h; inhibition, % at 8.33 µM; 0.51% of 340,000 active; in the data active means inhibition above about 40%
# MC4R antagonist – antagonists of human melanocortin 4 receptor (MC4R). P32245. MC4R-expressing cells, MTII-stimulated cAMP, LANCE TR-FRET. inhibition, % at 6.5 µM. 0.48% of 360,000 active;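 active means inhibition above its plate's cutoff, the mean of tested wells on that plate plus 3 SD, cut at about 29% in these data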
# Target sequence (P32245 whole entry, looked up): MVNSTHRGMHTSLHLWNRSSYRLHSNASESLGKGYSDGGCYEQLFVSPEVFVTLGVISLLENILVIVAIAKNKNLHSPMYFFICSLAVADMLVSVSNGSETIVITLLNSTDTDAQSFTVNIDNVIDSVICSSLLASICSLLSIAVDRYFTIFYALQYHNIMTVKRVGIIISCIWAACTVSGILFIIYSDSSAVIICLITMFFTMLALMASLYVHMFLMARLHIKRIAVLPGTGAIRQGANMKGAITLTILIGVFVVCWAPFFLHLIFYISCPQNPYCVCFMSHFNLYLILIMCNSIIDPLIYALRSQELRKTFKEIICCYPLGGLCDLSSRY
#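 System – human MC4R-expressing U2OS cells · Also added – Melanotan II · Dosing – one concentration, 6.5 µM nominal · Timing – 30-min compound, 1-h challenge, 1-h detection, room temperature · Measured by – Eu-cAMP/anti-cAMP TR-FRET, emission 671 nm · Replicates – singlicate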
# MPTP inh – blocks calcium-induced mitochondrial swelling | AID 602449 | isolated mouse mitochondria, Ca2+ swelling absorbance, 30 min | inhibition, % at 10 µM | 1.4% of 360,000 active;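 active means inhibition of 50% or more, scaled per plate between neutral and stimulator controls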
# MC4R barr agon – human MC4R agonism via beta-arrestin | 0.98% of 360,000 active | U2OS MC4R beta-arrestin complementation, luminescence; percent of melanotan II response, DMSO zero | activation, % at 8.9 µM;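 active means activation above a per-plate cutoff, the mean activation of sample wells on that plate plus 3 SD, cut at about 8% in these data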
# MPTP counter – mitochondrial membrane potential, counter-screen. shares compounds with MPTP inh. isolated mitochondria, Rhodamine 123 fluorescence. inhibition, % at 10 µM. 78% of 5,000 active; in the data active means inhibition above about 22%
# MPTP swell DR – dose response confirmation of mitochondrial permeability transition pore inhibitors; shares compounds with MPTP inh; 58% of 780 active; IC50, µM; isolated mitochondria swelling, absorbance; in the data active means IC50 below about 20 µM
# MPTP cs DR – counter-screen for mitochondrial permeability transition pore inhibitors, dose response; shares compounds with MPTP inh; isolated mitochondria counterscreen, fluorescence read-out; IC50, µM; 49% of 780 active; in the data active means IC50 below about 80 µM
# A number is an active result; – = inactive; · = no result given.
SMILES,SMARCA2 activ,ATG4B inhibitor,MC4R antagonist,MPTP inh,MC4R barr agon,MPTP counter,others
CN1CCN(CC#CCn2c3ccccc3c3ccccc32)CC1,–,–,–,86.0,–,–,MPTP swell DR=–;MPTP cs DR=–
CC(C)c1ccc(NC(=O)N(CCc2nc3ccccc3[nH]2)C2CCCC2)cc1,–,–,–,58,–,81,
COc1cc(C(=O)NCCOc2cc(C)ccc2C(C)C)cc(OC)c1OC,–,–,–,57.0,–,64.3,
CN1/C(=C\C=C2/SC(=S)N(CC(=O)O)C2=O)C(C)(C)c2ccccc21,–,–,–,75.1,–,–,
CC1CCc2c(C(=O)Nc3ccc(OC(F)(F)F)cc3)csc2C1 (stereo unspecified),–,–,–,94.8,–,29.3,
N#CC1=C(N)SC(N)=C(C#N)C1c1ccc([N+](=O)[O-])cc1,–,–,–,–,–,·,
CN1CCC(NC(=O)Nc2ccc(Br)cc2)CC1,–,–,–,67,–,83,
N#C/C(=N\Nc1ccccc1Cl)C(=O)c1ccccc1,–,–,–,91.0,–,101.7,
Cc1ccc(S(=O)(=O)NNC(=O)Nc2ccc(Cl)c(Cl)c2)cc1,–,–,–,86,–,97,
COc1ccc(/C=C2\SC(=S)N(C(Cc3ccccc3)C(=O)O)C2=O)cc1 (stereo unspecified),–,–,–,–,–,·,
OCC1(Cc2ccc(Cl)cc2)CCN(CCCc2ccccc2)CC1,–,–,–,53,–,–,MPTP swell DR=10
CN(Cc1cn(CC2CCCCC2)nn1)S(=O)(=O)c1ccccc1Br,–,·,·,·,·,·,
O=C(COC(=O)C1CC2C=CC1C2)Nc1cccc(S(=O)(=O)N2CCCCCC2)c1 (stereo unspecified),–,–,–,65,–,70,
O=[N+]([O-])c1ccc(O)c(N=Cc2sc3ccccc3c2O)c1,–,–,–,60,–,67,
O=C(Cc1ccc(Br)cc1)Nc1ncc([N+](=O)[O-])s1,–,–,–,73.6,–,81.7,
O=C(CC1NCCc2ccccc21)Nc1ccc(Oc2ccccc2)cc1 (stereo unspecified),–,–,–,92,–,–,MPTP swell DR=4.7;MPTP cs DR=36
C=CCc1cccc(CNc2cnc3ccccc3c2)c1O,–,–,–,88.7,–,84.0,
N=c1n(Cc2ccccc2)c2ccccc2n1Cc1ccccc1,–,–,–,–,–,·,
O=C(Nc1ccc([N+](=O)[O-])cc1)Nc1nc(-c2ccc(Cl)s2)cs1,–,–,–,91,–,87,
CC(=O)Nc1ccc(S(=O)(=O)NCC2CCN(C(=O)C(=O)c3cc4ccccc4o3)CC2)cc1,–,·,·,·,·,·,
COc1ccc(C(CNC(=O)c2oc3ccc(Br)cc3c2C)N2CCCCC2)cc1 (stereo unspecified),–,–,–,85.5,–,–,MPTP swell DR=16.5;MPTP cs DR=–
Fc1cccc(NC(=S)Nc2ccc(Br)cc2)c1,–,–,–,110.2,–,96.1,
COc1cccc(CNCC(O)COc2ccc(C(=O)c3ccccc3)cc2)c1 (stereo unspecified),–,–,–,83.8,–,–,MPTP swell DR=–;MPTP cs DR=50.5
Cc1ccc(S(=O)(=O)N2CCCCC2)cc1NCC(=O)Nc1ccc(Br)cc1F,–,·,–,66,–,94,
O=C(Nc1ccc(Cl)cc1)Nc1cnccn1,–,–,–,53,–,70,
SMILES,SMARCA2 activ,ATG4B inhibitor,MC4R antagonist,MPTP inh,MC4R barr agon,MPTP counter,others
CC(C)CNC(=S)N1CCC(c2nc(-c3ccc(F)cc3)no2)CC1,–,–,–,95.3,–,94.2,
COc1ccc(-c2nc3ccc(C(=O)NCCCN4CCOCC4)cc3nc2-c2ccc(OC)cc2)cc1,–,–,–,84.3,–,–,MPTP swell DR=4.89;MPTP cs DR=–
CCOc1ccccc1C1C(C#N)=C(N)SC(N)=C1C#N,–,–,–,–,–,·,
Cc1ccc(NC(=O)COC(=O)c2cccc3c2C(=O)c2ccccc2C3=O)c(C)c1,–,–,–,–,–,·,
COc1ccccc1C(=O)NC1CCCCN(Cc2cccc(C(F)(F)F)c2)C1=O (stereo unspecified),–,·,·,·,·,·,
CCCCNS(=O)(=O)CC1NCc2ccc(C)cc21 (stereo unspecified),–,·,·,·,·,·,
COC[C@@H]1CCCN1c1ccc2c(c1)O[C@@H]1CCN(C1)S2(=O)=O,–,·,·,·,·,·,
Cc1ccnc(Nc2nc(-c3c(C)nc4sccn34)cs2)c1,–,–,–,63,–,21,
C[C@@H]1[C@@H](O)C[C@@]2(CC(=O)c3ccccc3O2)O[C@H]1c1ccccc1,–,·,·,·,·,·,
O=C(NCCCN1CCc2ccccc2C1)Nc1ccc(Br)cc1,–,–,–,93,–,103,
O=C(COC(=O)c1ccc2c(c1)OCO2)Nc1ccccc1OC(F)F,–,–,–,–,–,·,
COc1ccc(C(=O)/C(C#N)=N/Nc2cccc([N+](=O)[O-])c2)cc1,–,–,–,94.5,–,80.7,
Cc1csc(NC(=O)Nc2cccc(Cl)c2)n1,–,–,–,92,–,75,
C[C@@H](NC(=O)C[C@H]1CC[C@H]2[C@@H](COc3ccc(NC(=O)Nc4ccccc4)cc3C(=O)N2C)O1)c1ccccc1,–,·,·,·,·,·,
CC(C)[C@H]1COc2c3ccccc3nn21,–,·,·,·,·,·,
O=C(NCc1ccc(Cl)s1)c1cc(COc2c(F)cccc2F)on1,–,–,–,–,–,·,
CC(C)c1noc2ncc(C(=O)c3cc(Cl)cc(Cl)c3O)cc12,–,–,–,94,–,105,
COc1ccc(NS(=O)(=O)c2ccc3nc(COc4ccc(Cl)c(C)c4)[nH]c3c2)cc1,–,–,–,66.7,–,65.5,
CC(C)=CC(=O)NCC1CCN(C(=O)C(=O)c2cc3ccccc3o2)CC1,–,·,·,·,·,·,
CS(=O)(=O)c1ccc(Sc2nc3ccccc3s2)c([N+](=O)[O-])c1,·,–,–,–,–,·,
O=C(Cn1nnc(-c2ccncc2)n1)Nc1ccc(Oc2ccccc2)cc1,–,·,·,·,·,·,
O=C(C1CCCN1S(=O)(=O)c1cccc([N+](=O)[O-])c1)N1CCN(c2ccccc2)CC1 (stereo unspecified),–,·,·,·,·,·,
Clc1c(Cl)c(Cl)c2n[nH]nc2c1Cl,–,–,–,72,–,77,
C=CCN1C(=O)N/C(=C/c2ccc(N3CCOCC3)o2)C1=O,–,·,·,·,·,·,
COC(=O)[C@]12C[C@H](CC(=O)NCCCN3CCCC3=O)C(=O)N(Cc3ccc(Cl)cc3Cl)C1=C[C@H](COCc1ccccc1)O[C@@H]2C,–,·,·,·,·,·,
Cc1ccc(C2NS(=O)(=O)N=C2N)cc1 (stereo unspecified),–,–,–,–,–,·,
O=C(CSc1nc2ccccc2s1)N/N=C/c1ccc(C(=O)O)cc1,–,–,–,–,–,·,
